The results in this text go back to ChEMBL document CHEMBL1811759, “Synthesis and topoisomerase I inhibitory activity of a novel diazaindeno[2,1-b]phenanthrene analogue of Lamellarin D” (Bioorg Med Chem, 2011).

Molecules are shown by their SMILES. Activity calls are given as the source filed them. No cut-off for these calls is given here.

The test system of assay [1] is NCI-H460. Nature of the assay: Antiproliferative activity against human NCI-H460 cells after 1 hr by coulter counter analysis. In kind it is functional, cell-based. Conditions: NCI-H460, 1 h. In outline: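 NCI-H460 NSCLC cells in RPMI-1640 + 10% foetal calf serum; log-phase cells seeded in duplicate, drug added 24 h after seeding for 1 h, then counted (Coulter counter) 72 h later. IC50 = concentration giving 50% decrease in cell growth vs untreated control.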

Assay [2] concerns NCI-H460. Nature of the assay: Antiproliferative activity against human NCI-H460 cells after 72 hrs by coulter counter analysis. In kind it is functional, cell-based. The following applies: NCI-H460, 72 h. An outline of the steps: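 NCI-H460 cells grown in RPMI-1640 with 10% foetal calf serum; log-phase cells seeded in duplicate, exposed 24 h post-seeding for 72 h continuously, counted by Coulter counter at end of exposure. IC50 taken as concentration halving cell growth relative to untreated control.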

Assay [3] addresses T1, DNA topoisomerase 1 (Homo sapiens) (UniProt P11387).
T1 sequence (whole entry): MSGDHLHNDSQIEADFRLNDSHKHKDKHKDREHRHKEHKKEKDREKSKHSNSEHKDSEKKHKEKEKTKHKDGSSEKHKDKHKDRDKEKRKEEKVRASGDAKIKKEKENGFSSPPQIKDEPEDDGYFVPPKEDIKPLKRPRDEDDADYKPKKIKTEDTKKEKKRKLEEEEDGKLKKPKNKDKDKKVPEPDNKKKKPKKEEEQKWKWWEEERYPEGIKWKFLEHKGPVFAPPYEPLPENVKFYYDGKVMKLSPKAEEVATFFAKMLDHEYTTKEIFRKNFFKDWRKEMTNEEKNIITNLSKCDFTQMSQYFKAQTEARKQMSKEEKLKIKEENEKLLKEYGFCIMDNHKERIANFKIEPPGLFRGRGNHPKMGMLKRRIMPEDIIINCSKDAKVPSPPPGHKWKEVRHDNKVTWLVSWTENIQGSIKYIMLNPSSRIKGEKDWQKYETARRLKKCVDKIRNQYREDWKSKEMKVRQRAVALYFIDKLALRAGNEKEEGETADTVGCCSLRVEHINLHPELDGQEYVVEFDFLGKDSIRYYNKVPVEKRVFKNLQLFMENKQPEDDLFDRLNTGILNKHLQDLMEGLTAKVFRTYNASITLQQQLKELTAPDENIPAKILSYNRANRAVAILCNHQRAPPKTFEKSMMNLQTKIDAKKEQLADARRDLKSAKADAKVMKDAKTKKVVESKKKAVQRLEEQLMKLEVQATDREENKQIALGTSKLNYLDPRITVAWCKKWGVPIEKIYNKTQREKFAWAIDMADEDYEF
Nature of the assay: Stimulation of human recombinant DNA topoisomerase 1-mediated 751-bp BamHI-EcoRV fragment of SV40 DNA cleavage at 100 uM after 30 mins by polyacrylamide gel-electrophoresis. An outline of the steps:
(§1)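 Gel-purified 751-bp BamHI–EcoRV SV40 DNA fragment, uniquely 3'-end labeled (10,000 cpm/sample), incubated with full-length human recombinant topoisomerase I in 10 mM Tris–HCl pH 7.6, 150 mM KCl, 5 mM MgCl2, 0.1 mM DTT, 30 min, 37 °C. Stopped with 0.5% SDS plus 0.3 mg/mL proteinase K (45 min, 42 °C); products resolved on denaturing 8% polyacrylamide/TBE gel.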

The target in assay [4] is T1, DNA topoisomerase 1 (Homo sapiens). Put plainly: Stimulation of human recombinant DNA topoisomerase 1-mediated 751-bp BamHI-EcoRV fragment of SV40 DNA cleavage at 1 to 50 uM after 30 mins by polyacrylamide gel-electrophoresis. An outline of the steps:
as §1

As for `COc1cc(-c2c3n(c(=O)c4c2c2cc(OC)c(O)cc2n4C)COc2cc(O)c(OC)cc2-3)ccc1O`, the IC50 with NCI-H460 [1] was determined as 4.02 µM; in the assay with NCI-H460 [2], 0.35 µM. In addition, the result in assay [3] was Active.

In turn, `COc1cc(-c2[nH]c(=O)c3c(c2-c2ccc(OC(C)C)c(OC)c2)c2ccccc2n3C)ccc1OC(C)C` returned an IC50 in the assay with NCI-H460 [1] of 60.8 µM. Still for that read-out and setting: the result for `COc1cc(-c2[nH]c(=O)c3[nH]c4cc(OC)c(O)cc4c3c2-c2ccc(O)c(OC)c2)ccc1O` reads 60.8 µM. For the compound `COc1cc2c3c(-c4ccc(OC(C)C)c(OC)c4)c(-c4ccc(OC(C)C)c(OC)c4)[nH]c(=O)c3n(Cc3ccccc3)c2cc1OCc1ccccc1`, in assay [4], the result was inactive. This compound also yielded an IC50 with NCI-H460 [1] of over 150 µM. Take `CCc1c2c(nc3ccc(O)cc13)-c1cc3c(c(=O)n1C2)COC(=O)[C@]3(O)CC`: in assay [4], the result was Active. As for `COc1cc(-c2[nH]c(=O)c3[nH]c4cc(O)c(OC)cc4c3c2-c2ccc(O)c(OC)c2)ccc1O`, the outcome in assay [4] was inactive. Further, in the assay with NCI-H460 [1], the IC50 is 60.8 µM. With `COc1cc(-c2c3c4cc(OC)c(O)cc4oc(=O)c3n3ccc4cc(O)c(OC)cc4c23)ccc1O` [LAMELLARIN D], the outcome in assay [4] was Active. In addition, the 50% inhibitory concentration (IC50) in the assay on NCI-H460 [1] came out at 0.066 µM; in the assay with NCI-H460 [2] it was 0.003 µM. Take `COc1cc(-c2[nH]c(=O)c3c(c2-c2ccc(O)c(OC)c2)c2ccccc2n3C)ccc1O`: the IC50 in the assay with NCI-H460 [1] worked out at 60.8 µM. Regarding `Cn1c2ccccc2c2cc3n(c(=O)c21)COc1ccccc1-3`, the IC50 in the assay on NCI-H460 [1] came out at 118 µM.

Turning to `COc1cc(-c2[nH]c(=O)c3c(c2-c2ccc(O)c(OC)c2)c2cc(OC)c(O)cc2n3Cc2ccccc2)ccc1O`, the outcome in assay [4] was inactive. For the same compound, the IC50 in the assay on NCI-H460 [1] was found to be 119 µM. Take `CC[C@@]1(O)C(=O)OCc2c1cc1n(c2=O)Cc2cc3c(CN(C)C)c(O)ccc3nc2-1` [TOPOTECAN]: the figures for the IC50 in the assay with NCI-H460 [1] and in the assay on NCI-H460 [2] were 1.75 µM and 0.016 µM, respectively.
